Laboratory results reported in ChEMBL document CHEMBL1153571, “New imidazo[1,2-a]quinoxaline derivatives: synthesis and in vitro activity against human melanoma” (Eur J Med Chem, 2009).

Test system: A-375
Assay: Cytotoxicity against human A375 cells after 96 hrs by MTT assay
Type: functional, cell-based
Details: A-375, 96 h
In short: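 A375 human melanoma cells (ATCC) in RPMI-1640 with 10% heat-inactivated FBS, 2 mM L-glutamine, penicillin/streptomycin/amphotericin B, 37 °C, 5% CO2. Plated at 5000 cells/well, attached overnight. Compounds added in 1% DMSO/medium over a log dilution range and left for 96 h. MTT then added for 4 h at 37 °C. Formazan dissolved in isopropanol/1 M HCl (96/4), read at 570 nm. Survival expressed as % of vehicle control, IC50 taken from sigmoidal curves. At least three experiments in triplicate.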

Compound | IC50
CNc1nc2ccccc2n2c(-c3cccc(C(=O)O)c3)cnc12 | 3.47 µM
CNc1nc2ccccc2n2c(-c3ccc(OC)cc3)cnc12 | 0.37 µM
CNc1nc2ccccc2n2c(-c3cccc(O)c3)cnc12 | 0.56 µM
CCOP(=O)(OCC)C(C)NC(=O)N(CCCl)N=O (configuration not stated) [FOTEMUSTINE] | 173 µM
CNc1nc2ccccc2n2c(CCc3ccccc3)cnc12 | 1.57 µM
CNc1nc2ccccc2n2c(-c3cccc(C#N)c3)cnc12 | 27 µM
CNc1nc2ccccc2n2c(-c3cccc([N+](=O)[O-])c3)cnc12 | 40 µM
CC(C)Cn1cnc2c(N)nc3ccccc3c21 [IMIQUIMOD] | 70.3 µM
CNc1nc2ccccc2n2c(-c3cccc(OC)c3)cnc12 | 0.2 µM
CNc1nc2ccccc2n2c(-c3ccccc3)cnc12 | 2.19 µM
CNc1nc2ccccc2n2c(-c3cccc(F)c3)cnc12 | 24.9 µM
CCOc1cccc(-c2cnc3c(NC)nc4ccccc4n23)c1 | 0.3 µM
CNc1nc2ccccc2n2c(-c3cccc(Br)c3)cnc12 | 0.65 µM
CNc1nc2ccccc2n2c(-c3cccc(C(F)(F)F)c3)cnc12 | 1.28 µM
CNc1nc2ccccc2n2c(-c3ccccc3OC)cnc12 | 122 µM
CNc1nc2ccccc2n2c(-c3cccc(Cl)c3)cnc12 | 1.78 µM
CNc1nc2ccccc2n2c(-c3ccoc3)cnc12 | 74.1 µM
